Source: ChEMBL document CHEMBL3351252, “Design, synthesis, and structure-activity relationship studies of a series of [4-(4-carboxamidobutyl)]-1-arylpiperazines: insights into structural features contributing to dopamine D3 versus D2 receptor subtype selectivity” (J Med Chem, 2014)
Active and inactive are the calls of the source. The calls are words filed in the database; no cut-off is given here.

Experiments:
D(3) dopamine receptor [1] = target: T1, D(3) dopamine receptor (Homo sapiens, UniProt P35462); assay: Displacement of [125I]IABN from human D3R expressed in HEK293 cell membranes by gamma counting method
D(2) dopamine receptor [2] = target: T2, D(2) dopamine receptor (Homo sapiens, UniProt P14416); assay: Displacement of [125I]IABN from human D2LR expressed in HEK293 cell membranes by gamma counting method
Homo sapiens [3] = species: Homo sapiens; assay: Selectivity index, ratio of Ki for human D2LR to Ki or human D3R
D(2) dopamine receptor [4] = target: T2, D(2) dopamine receptor; assay: Inverse agonist activity at human D2LR expressed in CHO-K1 cells assessed as inhibition of basal activity by beta-galactosidase based beta-arrestin recruitment assay; assay type: cell-based
How it was run: (§1)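 CHO-K1 cells expressing human D2L receptor, β-arrestin/β-galactosidase fragment-complementation assay. Cells plated 2500/well and grown 48 h at 37 °C. Test compounds given at 11 half-log points from 5 μM, 120 min at 37 °C. Detection reagent added and chemiluminescence read. Results given as % stimulation or inhibition of basal luminescence. Compounds counterscreened for β-gal inhibition.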

D(2) dopamine receptor [5] = target: T2, D(2) dopamine receptor; assay: Agonist activity at human D2LR expressed in CHO-K1 cells assessed as stimulation of basal activity by beta-galactosidase based beta-arrestin recruitment assay; assay type: cell-based; how it was run: as §1
Homo sapiens [6] = species: Homo sapiens; assay: Selectivity index, ratio of IC50 for human D2LR to IC50 for human D3R by beta-galactosidase based beta-arrestin recruitment assay
D(3) dopamine receptor [7] = target: T1, D(3) dopamine receptor; assay: Displacement of [125I]IABN from wild type human D3R expressed in HEK293 cell membranes by gamma counting method
How it was run: (§2)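 Membranes from HEK 293 cells stably expressing receptor, prepared in 50 mM Tris-HCl pH 7.4/10 mM EDTA/150 mM NaCl and stored at −80 °C. […] Nonspecific binding defined with 2 μM (+)-butaclamol. Filtered, gamma counted. IC50 from single-site nonlinear regression, converted to Ki.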

D(2) dopamine receptor [8] = target: T2, D(2) dopamine receptor; assay: Displacement of [125I]IABN from wild type human D2R expressed in HEK293 cell membranes by gamma counting method
D(3) dopamine receptor [9] = target: T1, D(3) dopamine receptor; assay: Displacement of [125I]IABN from chimeric human D3 receptor possessing extracellular loop II of D2 receptor expressed in HEK293 cell membranes by gamma counting method; how it was run: as §2
D(2) dopamine receptor [10] = target: T2, D(2) dopamine receptor; assay: Displacement of [125I]IABN from chimeric human D2 receptor possessing extracellular loop II of D3 receptor expressed in HEK293 cell membranes by gamma counting method
D(3) dopamine receptor [11] = target: D(3) dopamine receptor (Homo sapiens, UniProt P35462, S182I); assay: Displacement of [125I]IABN from human D3R S182I mutant expressed in HEK293 cell membranes by gamma counting method; how it was run: as §2
D(3) dopamine receptor [12] = target: D(3) dopamine receptor (Homo sapiens, UniProt P35462, E90A); assay: Displacement of [125I]IABN from human D3R E90A mutant expressed in HEK293 cell membranes by gamma counting method; how it was run: as §2
D(3) dopamine receptor [13] = target: D(3) dopamine receptor (Homo sapiens, UniProt P35462, E90Q); assay: Displacement of [125I]IABN from human D3R E90Q mutant expressed in HEK293 cell membranes by gamma counting method; how it was run: as §2
D(2) dopamine receptor [14] = target: T2, D(2) dopamine receptor; assay: Agonist activity against human D2R expressed in HEK293 cells assessed as inhibition of forskolin-induced adenyl cyclase activity at 10 times Ki relative to quinpirole; assay type: functional, cell-based
How it was run: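 Whole HEK 293 cells expressing human D2R, prelabelled with [2,8-3H]adenine for 75 min at 37 °C, then given 0.1 mM IBMX. […] Stopped with TCA. [3H]cAMP separated on Dowex/alumina. Inhibition normalized to 1 μM quinpirole. Mean ± SEM of ≥3 experiments.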

D(2) dopamine receptor [15] = target: T2, D(2) dopamine receptor; settings: CHO-K1, 500 nM
D(2) dopamine receptor [16] = target: T2, D(2) dopamine receptor; assay: Antagonist activity against human D2LR expressed in CHOK1 cells assessed as inhibition of pergolide-induced beta-arrestin translocation by beta-galactosidase based beta-arrestin recruitment assay; assay type: cell-based, CHO-K1
D(2) dopamine receptor [17] = target: T2, D(2) dopamine receptor; assay: Agonist activity at human D2R expressed in CHO cells assessed as stimulation of mitogenesis at 10 uM after 24 hrs by [3H]thymidine uptake assay relative to quinpirole; assay type: cell-based
How it was run: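 CHOp-D2 cells grown 48–72 h, then serum-starved 24 h. Exposed to 10 μM compound in serum-free α-MEM for 24 h at 37 °C. Pulsed 2 h with 0.25 μCi [3H]thymidine, trypsinized, filtered and counted. Stimulation expressed relative to maximal quinpirole. Two independent experiments.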

D(3) dopamine receptor [18] = target: T1, D(3) dopamine receptor; assay: Antagonist activity against D3R in human U2OS cells assessed as inhibition of (+)-PD128907-induced beta-arrestin translocation by beta-galactosidase based beta-arrestin recruitment assay; assay type: cell-based
D(3) dopamine receptor [19] = target: T1, D(3) dopamine receptor; settings: CHO, 1 uM
D(2) dopamine receptor [20] = target: T2, D(2) dopamine receptor; settings: CHO, 1 uM
D(3) dopamine receptor [21] = target: T1, D(3) dopamine receptor; settings: CHO, 10 uM
D(2) dopamine receptor [22] = target: T2, D(2) dopamine receptor; assay: Antagonist activity against human D2R expressed in CHO cells assessed as inhibition of quinpirole-induced mitogenesis after 24 hrs by [3H]thymidine uptake assay; assay type: cell-based
How it was run: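 Serum-starved CHOp-D2 or CHOp-D3 cells given serial dilutions of test compound plus quinpirole (30 nM final). Incubated at 37 °C for 24 h (D2) or 16 h (D3). Then 2 h [3H]thymidine pulse, filtration and counting.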

T1 sequence (P35462 whole entry): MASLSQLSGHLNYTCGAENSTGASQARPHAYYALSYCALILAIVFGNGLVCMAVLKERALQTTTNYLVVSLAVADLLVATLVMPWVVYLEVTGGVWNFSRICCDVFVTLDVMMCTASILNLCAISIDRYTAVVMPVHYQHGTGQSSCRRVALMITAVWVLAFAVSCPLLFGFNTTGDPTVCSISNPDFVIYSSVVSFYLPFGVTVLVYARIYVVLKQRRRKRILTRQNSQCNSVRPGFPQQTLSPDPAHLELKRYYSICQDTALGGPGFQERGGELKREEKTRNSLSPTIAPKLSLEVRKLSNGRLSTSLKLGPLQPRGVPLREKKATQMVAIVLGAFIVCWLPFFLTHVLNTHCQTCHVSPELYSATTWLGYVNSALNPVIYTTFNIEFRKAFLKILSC
D(3) dopamine receptor (Homo sapiens, UniProt P35462, S182I), sequence (P35462 as listed by the source S182I): as the sequence (P35462 whole entry) above, with G9S, S182I counted along it
D(3) dopamine receptor (Homo sapiens, UniProt P35462, E90Q), sequence (P35462 as listed by the source E90Q): as the sequence (P35462 whole entry) above, with G9S, E90Q counted along it
D(3) dopamine receptor (Homo sapiens, UniProt P35462, E90A), sequence (P35462 as listed by the source E90A): as the sequence (P35462 whole entry) above, with G9S, E90A counted along it
T2 sequence (P14416 whole entry): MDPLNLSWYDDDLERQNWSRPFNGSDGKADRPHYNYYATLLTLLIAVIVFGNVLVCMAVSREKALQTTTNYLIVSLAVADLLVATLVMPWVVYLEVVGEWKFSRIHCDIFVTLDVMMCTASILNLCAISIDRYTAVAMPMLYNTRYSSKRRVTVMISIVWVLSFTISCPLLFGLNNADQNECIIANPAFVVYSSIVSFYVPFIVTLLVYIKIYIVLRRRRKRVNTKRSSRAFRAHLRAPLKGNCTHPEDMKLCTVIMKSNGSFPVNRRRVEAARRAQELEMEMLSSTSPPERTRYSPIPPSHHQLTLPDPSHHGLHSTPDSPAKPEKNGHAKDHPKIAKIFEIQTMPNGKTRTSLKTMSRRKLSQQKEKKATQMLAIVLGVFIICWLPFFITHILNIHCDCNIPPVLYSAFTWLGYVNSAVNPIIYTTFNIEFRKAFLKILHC

`O=C(NCCCCN1CCN(c2ccccc2)CC1)c1cn2ccccc2n1` showed a Ki (D(3) dopamine receptor [1]) of 10 nM, a Ki (D(2) dopamine receptor [2]) of 178 nM and a Ratio Ki (Homo sapiens [3]) of 18.

For `CN(C)Cc1cccc2nc(C(=O)NCCCCN3CCN(c4cc(C(F)(F)F)nc(C(C)(C)C)n4)CC3)cn12`, the inhibition (D(2) dopamine receptor [4]) was “inactive”, the Activity (D(2) dopamine receptor [5]) was “inactive” and the Ratio IC50 (Homo sapiens [6]) was 9.7. The Ratio Ki (Homo sapiens [3]) was 11, the Ki (D(3) dopamine receptor [7]) was 16 nM and the Ki (D(2) dopamine receptor [8]) was 245 nM. The Ki (D(3) dopamine receptor [9]) was 44 nM, the Ki (D(2) dopamine receptor [10]) was 176 nM and the Ki (D(3) dopamine receptor [11]) was 24 nM. It also gave a Ki (D(3) dopamine receptor [12]) of 12 nM and a Ki (D(3) dopamine receptor [13]) of 12 nM.

With `CN(C)Cc1c(C(=O)NCCCCN2CCN(c3cc(C(F)(F)F)nc(C(C)(C)C)n3)CC2)nc2ccccn12` the inhibition (D(2) dopamine receptor [4]) was “inactive”, the Activity (D(2) dopamine receptor [5]) was “inactive” and the Ratio IC50 (Homo sapiens [6]) was 30. The Ratio Ki (Homo sapiens [3]) was 10, the Ki (D(3) dopamine receptor [7]) was 9.1 nM and the Ki (D(2) dopamine receptor [8]) was 191 nM. For the same molecule, the Ki (D(3) dopamine receptor [9]) was 27 nM, the Ki (D(2) dopamine receptor [10]) was 72 nM and the Ki (D(3) dopamine receptor [11]) was 16 nM. The Ki (D(3) dopamine receptor [12]) was 16 nM, the Ki (D(3) dopamine receptor [13]) was 19 nM and the inhibition (D(2) dopamine receptor [14]) was 8.9%. The inhibition (D(2) dopamine receptor [15]) was under 30%.

`O=C(NCCCCN1CCN(c2ccc3ccccc3n2)CC1)c1cn2ccccc2n1` gave a Ki (D(3) dopamine receptor [1]) of 77 nM, a Ki (D(2) dopamine receptor [2]) of 1560 nM and a Ratio Ki (Homo sapiens [3]) of 20.

With `CC(C)(C)c1nc(N2CCN(CCCCNC(=O)c3cn4nc(Cl)ccc4n3)CC2)cc(C(F)(F)F)n1` the inhibition (D(2) dopamine receptor [4]) was “inactive”, the Activity (D(2) dopamine receptor [5]) was “inactive” and the IC50 (D(2) dopamine receptor [16]) was 22 nM. It also gave an Activity (D(2) dopamine receptor [17]) of under 1%.

In the case of `CC(C)(C)c1nc(N2CCN(CCCCNC(=O)c3cn4cccnc4n3)CC2)cc(C(F)(F)F)n1`, the inhibition (D(2) dopamine receptor [4]) is reported as “inactive”, the Activity (D(2) dopamine receptor [5]) is reported as “inactive” and the IC50 (D(3) dopamine receptor [18]) is reported as 0.4 nM. For the same molecule, the IC50 (D(2) dopamine receptor [16]) was 37 nM, the Ratio IC50 (Homo sapiens [6]) was 93 and the Ratio Ki (Homo sapiens [3]) was 36. For the same molecule, the Activity (D(2) dopamine receptor [17]) was under 1% and the inhibition (D(2) dopamine receptor [14]) was 9.2%.

`Cc1cc(N2CCN(CCCCNC(=O)c3cn4ccccc4n3)CC2)nc(C(F)(F)F)n1` showed a Ki (D(3) dopamine receptor [1]) of 148 nM, a Ki (D(2) dopamine receptor [2]) of 3650 nM and a Ratio Ki (Homo sapiens [3]) of 25.

Work on `CC(C)(C)c1nc(N2CCN(CCCCNC(=O)c3cc4cccnc4s3)CC2)cc(C(F)(F)F)n1` yielded a Ki (D(3) dopamine receptor [1]) of 32 nM, a Ki (D(2) dopamine receptor [2]) of 683 nM and a Ratio Ki (Homo sapiens [3]) of 21.

For `CC(C)(C)c1nc(N2CCN(CCCCNC(=O)c3cn4ccccc4n3)CC2)cc(C(F)(F)F)n1`, the inhibition (D(2) dopamine receptor [4]) was “inactive”, the Activity (D(2) dopamine receptor [5]) was “inactive” and the IC50 (D(3) dopamine receptor [18]) was 0.6 nM. For the same molecule, the Ratio IC50 (Homo sapiens [6]) was 435, the Ki (D(3) dopamine receptor [7]) was 8.4 nM and the Ki (D(2) dopamine receptor [8]) was 702 nM. The Ki (D(3) dopamine receptor [9]) was 40 nM, the Ki (D(2) dopamine receptor [10]) was 148 nM and the Ki (D(3) dopamine receptor [11]) was 12 nM. The Ki (D(3) dopamine receptor [12]) was 13 nM, the Ki (D(3) dopamine receptor [13]) was 20 nM and the Activity (D(2) dopamine receptor [17]) was 0%. It also gave an inhibition (D(2) dopamine receptor [14]) of -1.9%, an inhibition (D(3) dopamine receptor [19]) of under 30% and an inhibition (D(2) dopamine receptor [20]) of under 30%. It also gave an inhibition (D(3) dopamine receptor [21]) of 40%.

`N#Cc1cc(N2CCN(CCCCNC(=O)c3cn4ccccc4n3)CC2)cc(C(F)(F)F)c1` showed a Ki (D(3) dopamine receptor [1]) of 6.4 nM, a Ki (D(2) dopamine receptor [2]) of 191 nM and a Ratio Ki (Homo sapiens [3]) of 30.

With `O=C(NCCCCN1CCN(c2cccc(Cl)c2Cl)CC1)c1cn2ccccc2n1` the inhibition (D(2) dopamine receptor [4]) was “inactive”, the Activity (D(2) dopamine receptor [5]) was “inactive” and the IC50 (D(3) dopamine receptor [18]) was 0.2 nM. The IC50 (D(2) dopamine receptor [16]) was 91 nM, the Ratio IC50 (Homo sapiens [6]) was 455 and the Ki (D(3) dopamine receptor [1]) was 0.3 nM. For the same molecule, the Ki (D(2) dopamine receptor [2]) was 12 nM, the Ratio Ki (Homo sapiens [3]) was 40 and the Activity (D(2) dopamine receptor [17]) was under 20%. It also gave an IC50 (D(2) dopamine receptor [22]) of 55 nM, an inhibition (D(2) dopamine receptor [14]) of 45% and an inhibition (D(3) dopamine receptor [19]) of under 30%. The inhibition (D(2) dopamine receptor [20]) was under 30%.

With `CC(C)(C)c1nc(N2CCN(CCCCNC(=O)c3cc4ccccc4[nH]3)CC2)cc(C(F)(F)F)n1` the inhibition (D(2) dopamine receptor [4]) was “inactive”, the Activity (D(2) dopamine receptor [5]) was “inactive” and the IC50 (D(3) dopamine receptor [18]) was 5.6 nM. For the same molecule, the IC50 (D(2) dopamine receptor [16]) was 418 nM, the Ratio IC50 (Homo sapiens [6]) was 75 and the Ki (D(3) dopamine receptor [1]) was 11 nM. For the same molecule, the Ki (D(2) dopamine receptor [2]) was 913 nM and the Ratio Ki (Homo sapiens [3]) was 83.
